ChEMBL document CHEMBL3632484, “Synthesis and preliminary biological evaluation of a small library of hybrid compounds based on Ugi isocyanide multicomponent reactions with a marine natural product scaffold” (Bioorg Med Chem Lett, 2015)
≈ marks a conversion by molar mass, not a printed value.

Columns and labels:
[1] = test system: Mycobacterium tuberculosis; experiment: Antimycobacterial activity against Mycobacterium tuberculosis H37Rv ATCC 27294 by microplate alamar blue assay; type: functional
In short: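 Minimum inhibitory concentration by microplate Alamar blue assay against the H37Rv laboratory strain, reported in μg/mL as the mean of three experiments.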

[2] = test system: Plasmodium falciparum; experiment: Antiplasmodial activity against chloroquine-susceptible Plasmodium falciparum 3D7 infected in human O+ erythrocytes after 72 hrs by SYBR Green based parasite proliferation assay; type: functional, organism-based; conditions: 3D7, 72 h
[3] = Selectivity index, ratio of IC50 for African green monkey Vero cells to IC50 for chloroquine-susceptible Plasmodium falciparum 3D7; type: toxicity, cell-based; conditions: read-out: Ratio IC50
In short: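 Index calculated as Vero cell IC50 divided by the IC50 against chloroquine-susceptible P. falciparum 3D7. The 3D7 IC50 is the concentration giving 50% parasite survival, reported in nM as the mean ± standard error of three experiments.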

[4] = Antineuroinflammatory activity in LPS-primed rat neonatal microglia assessed as inhibition of PMA-stimulated release of O2- after 70 mins; type: functional
In short: (§1)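 Rat microglia primed with E. coli LPS, then stimulated with PMA (1 μM) for 70 min. Release of superoxide (O2–) and of TXB2 is measured, and the IC50 is the concentration that inhibits release. Short-term viability is checked in parallel by LDH release (LDH50 = 50% of total cellular LDH). Data come from 1–4 independent experiments.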

[5] = Cytotoxicity against rat neonatal microglia assessed as cell viability by lactate dehydrogenase release assay; conditions: read-out: LD50 (the source's name)
In short: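 Rat microglia were primed with E. coli LPS and then stimulated with PMA (1 μM) for about 70 min. LDH release was measured as short-term viability. LDH50 is the concentration causing release of 50% of the total cellular LDH content. Data come from 1–4 independent experiments.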

[6] = Antineuroinflammatory activity in LPS-primed rat neonatal microglia assessed as inhibition of PMA-stimulated release of TXB2 after 70 mins; type: functional; in short: as §1
[7] = test system: Vero; experiment: Cytotoxicity against African green monkey Vero cells; type: cell-based; conditions: Chlorocebus sabaeus
In short: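 IC50 in mammalian Vero cells, reported in nM as the mean of three experiments.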

`[C-]#[N+][C@@]12CCC(=C)[C@H]3[C@H](CC(C)(C)NC(=O)CN(CCNc4ccnc5cc(Cl)ccc45)C(=O)c4ccncc4)C[C@H](C)[C@@H](CC[C@@H]1C)[C@@H]32` showed an MIC [1] of 52 µg/mL (≈ 76.3 µM), an IC50 [2] of 3.6 nM and a selectivity ratio [3] of 7150. The IC50 [4] was 5000 nM, the CC50 [5] was 5000 nM and the IC50 [6] was 900 nM. The IC50 [7] was 25800 nM.
`[C-]#[N+][C@@]12CCC(=C)[C@H]3[C@H](CC(C)(C)NC(=O)CN(CCC(C)C)C(=O)c4ccncc4)C[C@H](C)[C@@H](CC[C@@H]1C)[C@@H]32` gave an MIC [1] of 14.9 µg/mL (≈ 27.2 µM), an IC50 [2] of 11.5 nM and a selectivity ratio [3] of 1720. The IC50 [4] was over 10000 nM, the CC50 [5] was over 10000 nM and the IC50 [6] was 3000 nM. It also gave an IC50 [7] of 19800 nM.
With `[C-]#[N+][C@@]12CCC(=C)[C@H]3[C@H](CC(C)(C)NC(=O)C(c4ccccc4)N(CCC(C)C)C(=O)c4ccncc4)C[C@H](C)[C@@H](CC[C@@H]1C)[C@@H]32` (mixture of isomers) the MIC [1] was 56.4 µg/mL, the IC50 [2] was 13 nM and the selectivity ratio [3] was 3780. It also gave an IC50 [4] of over 10000 nM, a CC50 [5] of over 10000 nM and an IC50 [6] of 100 nM. For the same molecule, the IC50 [7] was 49200 nM.
For `[C-]#[N+][C@@]12CCC(=C)[C@H]3[C@H](CC(C)(C)NC(=O)CN(CCNc4ccnc5cc(Cl)ccc45)C(C)=O)C[C@H](C)[C@@H](CC[C@@H]1C)[C@@H]32`, the MIC [1] was 17.9 µg/mL (≈ 29 µM), the IC50 [2] was 11.1 nM and the selectivity ratio [3] was 2570. It also gave an IC50 [4] of 1700 nM, a CC50 [5] of 5000 nM and an IC50 [6] of 800 nM. It also gave an IC50 [7] of 28600 nM.
Molecule `[C-]#[N+][C@@]12CCC(=C)[C@H]3[C@H](CC(C)(C)NC(=O)CNC(=O)c4ccncc4)C[C@H](C)[C@@H](CC[C@@H]1C)[C@@H]32` has an MIC [1] of 102 µg/mL (≈ 214 µM), an IC50 [2] of 6.3 nM and an IC50 [4] of over 10000 nM. It also gave a CC50 [5] of over 10000 nM and an IC50 [6] of 1100 nM.
For `[C-]#[N+]C(C)(C)C[C@@H]1C[C@H](C)[C@H]2CC[C@H](C)[C@@]3([N+]#[C-])CCC(=C)[C@@H]1[C@H]23` [DIISOCYANOAMPHILECTENE], the MIC [1] was 3.2 µg/mL (≈ 9.86 µM), the IC50 [2] was 1.2 nM and the selectivity ratio [3] was 83100. For the same molecule, the IC50 [4] was over 10000 nM, the CC50 [5] was over 10000 nM and the IC50 [6] was 230 nM. For the same molecule, the IC50 [7] was 99700 nM.
`NNC(=O)c1ccncc1` [ISONIAZID] showed an MIC [1] of 0.44 µg/mL (≈ 3.21 µM).
